Results: ChEMBL document CHEMBL1125330, “N-substituted pyrazino[2,3-c][1,2,6]thiadiazine 2,2-dioxides. A new class of diuretics” (J Med Chem, 1992)

Columns and labels:
Conditions in all cases: in vivo
Rattus norvegicus [1] = organism: Rattus norvegicus; assay: Mean sodium excretion in rats (Control/Drug treatment value); value 0.44/2.68; assay type: ADME, organism-based
Rattus norvegicus [2] = organism: Rattus norvegicus; assay: Mean urinary output in rats (Control/Drug treatment value); value 26.1/45.7; assay type: ADME, organism-based, Urine
How it was run: (§1)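 Water-loaded male Sprague-Dawley rats (HC/CFY, 175-200 g), eight per group, deprived of food and water 18 h. Single oral gavage of 20-25 mg/kg (some 10 mg/kg) in 1% CMC/0.1% Tween 80, then distilled water 2.5 mL/100 g bw po. Cumulative urine over 6 h in metabolic cages; mean mL/6 h/kg bw vs vehicle group.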

Rattus norvegicus [3] = organism: Rattus norvegicus; assay: Mean sodium excretion in rats (Control/Drug treatment value); value 0.41/2.06; assay type: ADME, organism-based
Rattus norvegicus [4] = organism: Rattus norvegicus; assay: Mean urinary output in rats (Control/Drug treatment value); value 22.8/35.1; assay type: ADME, organism-based, Urine; how it was run: as §1

| Na (Rattus norvegicus [1]) | V (Rattus norvegicus [2]) | Na (Rattus norvegicus [3]) | V (Rattus norvegicus [4]) | Structure (SMILES) |
| --- | --- | --- | --- | --- |
| 6.1 | 1.8 |  |  | CCCN1c2nc(C)c(C)nc2C(N)=NS1(=O)=O |
|  |  | 5 | 1.5 | CCCN1c2nc(CC)c(C)nc2C(N)=NS1(=O)=O |
